Reference: ChEMBL document CHEMBL4130485, “Inhibitors of Yellow Fever Virus replication based on 1,3,5-triphenyl-4,5-dihydropyrazole scaffold: Design, synthesis and antiviral evaluation” (Eur J Med Chem, 2017)

Tests used:
[1] = test system: Vaccinia virus; assay: Antiviral activity against Vaccinia virus Lister ATCC VR 1549 infected in African green monkey Vero 76 cells assessed as protection against virus-induced cytopathic effect after 3 days by crystal violet staining-based plaque reduction assay; type: functional, organism-based; settings: Orthopoxvirus vaccinia, ATCC VR 1549, Vero 76, 72 h
[2] = test system: Enterovirus C; assay: Antiviral activity against Enterovirus C Sabin […] infected in African green monkey Vero 76 cells assessed as protection against virus-induced cytopathic effect after 2 days by crystal violet staining-based plaque reduction assay; type: functional, organism-based; settings: Vero 76, 48 h
[3] = test system: Yellow fever virus; assay: Antiviral activity against Yellow fever virus 17D vaccine (Stamaril Pasteur J07B01) infected in golden hamster BHK21 cells assessed as protection against virus-induced cytopathic effect after 3 to 4 days by MTT assay; type: functional, organism-based; settings: BHK-21
Summary of the method: (§1)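 BHK-21 cells (MDBK for BVDV) seeded at 5×10^4 (BHK) or 3×10^4 (MDBK) cells/well and grown overnight to confluence. Infected at m.o.i. 0.01 in maintenance MEM-Earle with 0.5% inactivated FBS. Serial compound dilutions added 2 h later (final 100, 20, 4, 0.8 µM; DMSO ≤0.1%). Viability read by MTT after 3–4 days at 37 °C. EC50 obtained by linear regression against untreated controls; mean of three determinations.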

[4] = test system: Vesicular stomatitis Indiana virus; assay: Antiviral activity against Vesicular stomatitis virus Indiana ATCC VR 158 infected in African green monkey Vero 76 cells assessed as protection against virus-induced cytopathic effect after 2 days by crystal violet staining-based plaque reduction assay; type: functional, organism-based; settings: ATCC VR 158, Vero 76, 48 h
[5] = Cytotoxicity against human MT4 cells assessed as decrease in cell viability after 96 hrs by MTT assay; type: cell-based
Summary of the method: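 Exponentially growing MT-4 cells seeded at 1×10^5 cells/mL in RPMI-1640 with 10% FBS and incubated with serial compound dilutions at 37 °C, 5% CO2. Viability read by MTT after 96 h. CC50 by linear regression versus untreated controls.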

[6] = test system: Human alphaherpesvirus 1; assay: Antiviral activity against Human herpesvirus 1 KOS ATCC VR 1493 infected in African green monkey Vero 76 cells assessed as protection against virus-induced cytopathic effect after 3 days by crystal violet staining-based plaque reduction assay; type: functional, organism-based; settings: Human alphaherpesvirus 1, KOS, Vero 76, 72 h
[7] = test system: Human orthopneumovirus; assay: Antiviral activity against Human respiratory syncytial virus A2 ATCC VR 1540 infected in African green monkey Vero 76 cells assessed as protection against virus-induced cytopathic effect after 5 days by crystal violet staining-based plaque reduction assay; type: functional, organism-based; settings: ATCC VR 1540, Vero 76, 120 h
[8] = test system: Mammalian orthoreovirus 1; assay: Antiviral activity against Reovirus 1 infected in golden hamster BHK21 cells assessed as protection against virus-induced cytopathic effect after 3 to 4 days by MTT assay; type: functional, organism-based; settings: Mammalian orthoreovirus 1, BHK-21; summary of the method: as §1
[9] = test system: Yellow fever virus; assay: Potency index, ratio of azauridine EC50 to compound EC50 for Yellow fever virus 17D vaccine (Stamaril Pasteur J07B01); type: functional
[10] = Cytotoxicity against African green monkey Vero 76 cells assessed as decrease in cell viability after 48 to 96 hrs by MTT assay; type: cell-based; settings: chlorocebus sabaeus
Summary of the method: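 Vero 76 cells seeded at 5×10^5 cells/mL in D-MEM with 10% FBS and incubated with serial compound dilutions at 37 °C, 5% CO2. Viability read by MTT after 48–96 h. CC50 by linear regression versus untreated controls.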

[11] = Antiviral activity against Human enterovirus B Faulkner ATCC VR 185 infected in African green monkey Vero 76 cells assessed as protection against virus-induced cytopathic effect after 3 days by crystal violet staining-based plaque reduction assay; type: functional, cell-based; settings: Faulkner ATCC VR 185, Vero 76, 72 h
[12] = test system: Bovine viral diarrhea virus 1; assay: Antiviral activity against Bovine viral diarrhea virus NADL ATCC VR 534 infected in bovine MDBK cells assessed as protection against virus-induced cytopathic effect after 3 to 4 days by MTT assay; type: functional, organism-based, Bovine viral diarrhea virus 1-NADL; settings: Bovine viral diarrhea virus isolates and strains, ATCC VR 534, MDBK; summary of the method: as §1
[13] = Cytotoxicity against bovine MDBK cells assessed as decrease in cell viability after 72 hrs by MTT assay; type: cell-based, Bos taurus; settings: cattle
Summary of the method: (§2)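 Uninfected MDBK (6×10^5 cells/mL, 10% horse serum) or BHK (1×10^6 cells/mL, 10% FBS) cells in MEM-Earle with serial compound dilutions at 37 °C, 5% CO2, run in parallel with the antiviral assays. Viability read by MTT after 72 h. CC50 by linear regression; mean of three determinations.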

[14] = test system: Human immunodeficiency virus 1; assay: Antiviral activity against HIV1 3B infected in human MT4 cells assessed as protection against virus-induced cytopathic effect after 4 days by MTT assay; type: functional, organism-based; settings: Human immunodeficiency virus 1, 3B, MT4, 96 h
Summary of the method: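 MT-4 cells (1×10^4/well) in RPMI with serial compound dilutions, infected with 100 CCID50 HIV-1 (m.o.i. 0.01). Viability read by MTT after 4 days at 37 °C. EC50 for 50% protection from cytopathicity obtained by linear regression versus untreated controls; mean of three determinations.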

[15] = Cytotoxicity against golden hamster BHK21 cells assessed as decrease in cell viability after 72 hrs by MTT assay; type: cell-based, Mesocricetus auratus, BHK-21; summary of the method: as §2
[16] = test system: West Nile virus; assay: Antiviral activity against West Nile virus clinical isolate infected in golden hamster BHK21 cells assessed as protection against virus-induced cytopathic effect after 3 to 4 days by MTT assay; type: functional, organism-based; settings: BHK-21; summary of the method: as §1
[17] = test system: dengue virus type 2; assay: Antiviral activity against Dengue virus type 2 clinical isolate infected in golden hamster BHK21 cells assessed as protection against virus-induced cytopathic effect after 3 to 4 days by MTT assay; type: functional, organism-based; settings: BHK-21; summary of the method: as §1
[18] = Selectivity index, ratio of CC50 for golden hamster BHK21 cells to EC50 for Yellow fever virus 17D; type: toxicity; settings: read-out: Ratio CC50/EC50
Summary of the method: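 Selectivity index calculated as BHK-21 CC50 divided by YFV EC50, both from MTT assays.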

Compound | EC50 [1] | EC50 [2] | EC50 [3] | EC50 [4] | CC50 at 96 h [5] | EC50 [6] | EC50 [7] | EC50 [8] | Ratio EC50 [9] | CC50 [10] | EC50 [11] | EC50 [12] | CC50 at 72 h [13] | EC50 [14] | CC50 at 72 h [15] | EC50 [16] | EC50 [17] | selectivity ratio [18]
Cc1cccc(C2CC(c3ccccc3)=NN2c2ccc(S(N)(=O)=O)cc2)c1 (configuration not stated) | > 25 µM | > 25 µM | > 25 µM | > 25 µM | 37 µM | > 25 µM | > 25 µM | > 25 µM | 10 | 25 µM | > 25 µM | > 23 µM | 23 µM | > 37 µM | 25 µM | – | – | –
NS(=O)(=O)c1ccc(N2N=C(c3ccccc3)CC2c2ccccc2F)cc1 (configuration not stated) | > 28 µM | > 28 µM | > 21 µM | > 28 µM | 42 µM | > 28 µM | > 28 µM | > 21 µM | 10 | 28 µM | > 28 µM | > 19 µM | 19 µM | > 42 µM | 21 µM | – | – | –
NS(=O)(=O)c1ccc(N2N=C(c3ccccc3)CC2c2ccc(F)cc2)cc1 (configuration not stated) | > 23 µM | > 23 µM | 2.6 µM | > 23 µM | 45 µM | > 23 µM | > 23 µM | > 12 µM | 10 | 23 µM | > 23 µM | > 18 µM | 18 µM | > 45 µM | 12 to 13 µM | > 13 µM | > 13 µM | 5
NS(=O)(=O)c1ccc(N2N=C(c3ccc(Oc4ccccc4)cc3)CC2c2cccc(Cl)c2)cc1 (configuration not stated) | > 88 µM | > 88 µM | 2.2 µM | > 88 µM | 8 µM | > 88 µM | > 88 µM | > 9 µM | 10 | 88 µM | > 88 µM | > 6 µM | 6 µM | > 8 µM | 9 to 10 µM | > 10 µM | > 10 µM | 4.5
NS(=O)(=O)c1ccc(N2N=C(c3ccc(Oc4ccccc4)cc3)CC2c2ccc(Cl)cc2)cc1 (configuration not stated) | > 88 µM | > 88 µM | 1.9 µM | > 88 µM | 9 µM | > 88 µM | > 88 µM | > 7 µM | 10 | 88 µM | > 88 µM | > 19 µM | 19 µM | > 9 µM | 7 to 8 µM | > 8 µM | > 8 µM | 4.2
NS(=O)(=O)c1ccc(N2N=C(c3ccc(OCc4ccccc4)cc3)CC2c2ccc(F)cc2)cc1 (configuration not stated) | > 90 µM | > 90 µM | 1.9 µM | > 90 µM | > 100 µM | > 90 µM | > 90 µM | > 69 µM | 10 | 90 µM | > 90 µM | > 100 µM | > 100 µM | > 100 µM | 60 to 69 µM | > 60 µM | > 60 µM | 31.6
NS(=O)(=O)c1ccc(N2N=C(c3ccccc3)CC2c2cccc(F)c2)cc1 (configuration not stated) | > 24 µM | > 24 µM | ≥ 15 µM | > 24 µM | 44 µM | > 24 µM | > 24 µM | > 15 µM | 10 | 24 µM | > 24 µM | > 20 µM | 20 µM | 13 µM | 15 µM | – | – | –
C[C@@]1(O)[C@H](O)[C@@H](CO)O[C@H]1n1cnc2c(=O)[nH]c(N)nc21 [2'-B-METHYL-GUANOSINE] | – | – | – | – | – | – | – | – | – | – | – | – | – | – | – | 0.8 µM | 1.7 µM | –
COc1c(C)c2c(c(O)c1C/C=C(\C)CCC(=O)O)C(=O)OC2 [MYCOPHENOLIC ACID] | – | – | – | – | – | – | – | – | – | 9 µM | – | – | – | – | – | – | – | –
NS(=O)(=O)c1ccc(N2N=C(c3ccccc3)CC2c2ccccc2)cc1 (configuration not stated) | > 22 µM | > 22 µM | > 15 µM | > 22 µM | 42 µM | > 22 µM | > 22 µM | > 15 µM | 10 | 22 µM | > 22 µM | > 16 µM | 16 µM | > 42 µM | 15 µM | – | – | –
Nc1nc2c(ncn2COCCO)c(=O)[nH]1 [ACYCLOVIR] | – | – | – | – | – | 1.8 µM | – | – | – | > 100 µM | – | – | – | – | – | – | – | –
NS(=O)(=O)c1ccc(N2N=C(c3ccccc3)CC2c2ccc(Cl)cc2)cc1 (configuration not stated) | > 21 µM | > 21 µM | > 32 µM | > 21 µM | 36 µM | > 21 µM | > 21 µM | > 32 µM | 10 | 21 µM | > 21 µM | > 11 µM | 11 µM | > 36 µM | 32 µM | – | – | –
